pEC50, pIC50, pKi: −log10 of the molar value. Activity calls are given as the source filed them. No cut-off for these calls is given here.
How the values were obtained:
[1] = target: T1, D(4) dopamine receptor (Homo sapiens, UniProt P21917); test: Agonist activity at human D4 receptor expressed in CHOK1 cells assessed as induction of beta-arrestin recruitment measured after 90 mins by luminescence assay; assay type: cell-based; settings: for pEC50: read-out: EC50
T1 sequence (P21917 whole entry): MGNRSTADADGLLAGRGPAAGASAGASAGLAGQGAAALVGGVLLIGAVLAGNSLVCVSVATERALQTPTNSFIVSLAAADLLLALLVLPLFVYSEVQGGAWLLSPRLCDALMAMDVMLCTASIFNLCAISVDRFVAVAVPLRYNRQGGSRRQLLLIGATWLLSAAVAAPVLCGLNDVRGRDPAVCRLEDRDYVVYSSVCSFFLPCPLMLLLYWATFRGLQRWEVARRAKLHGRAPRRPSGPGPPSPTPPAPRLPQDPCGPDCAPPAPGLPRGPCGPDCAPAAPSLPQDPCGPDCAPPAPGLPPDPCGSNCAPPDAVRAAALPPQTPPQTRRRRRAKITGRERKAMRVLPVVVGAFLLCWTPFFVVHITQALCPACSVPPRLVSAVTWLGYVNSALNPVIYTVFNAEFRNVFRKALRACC
How it was run: (§1)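 PathHunter enzyme-complementation assay in CHO-K1 cells stably expressing human D2R long isoform, D3R or D4R, seeded overnight in Ham's F12/10% FBS. Compounds were diluted in PBS with 0.2 μM sodium metabisulfite and applied at multiple concentrations for 90 min at 37 °C. Detection reagent was added for 45–60 min at room temperature, then luminescence was read. Values are % of maximal dopamine response, from nonlinear regression of triplicate runs, mean ± SEM, n = 3–4.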

[2] = target: T2, D(2) dopamine receptor (Homo sapiens, UniProt P14416); test: Agonist activity at human D2L receptor expressed in CHOK1 cells assessed as inhibition of forskolin-induced cAMP accumulation measured after 30 mins by Eu-cAMP tracer based TR-FRET assay; assay type: cell-based
T2 sequence (P14416 whole entry, canonical isoform): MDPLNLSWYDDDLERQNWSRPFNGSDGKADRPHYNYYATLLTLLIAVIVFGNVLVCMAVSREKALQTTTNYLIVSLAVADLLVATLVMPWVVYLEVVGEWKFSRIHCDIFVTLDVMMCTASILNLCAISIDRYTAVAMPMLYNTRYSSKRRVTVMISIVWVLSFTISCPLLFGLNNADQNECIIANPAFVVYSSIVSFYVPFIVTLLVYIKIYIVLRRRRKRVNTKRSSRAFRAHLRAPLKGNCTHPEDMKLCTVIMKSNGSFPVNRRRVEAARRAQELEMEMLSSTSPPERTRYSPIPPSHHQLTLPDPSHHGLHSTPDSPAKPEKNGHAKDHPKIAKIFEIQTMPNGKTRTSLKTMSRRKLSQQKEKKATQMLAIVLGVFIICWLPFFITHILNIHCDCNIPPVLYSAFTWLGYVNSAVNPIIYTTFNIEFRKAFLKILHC
How it was run: (§2)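 LANCE Ultra TR-FRET cAMP assay in CHO-K1 cells stably expressing human D2R long isoform or D4R. Cells were plated in HBSS/5 mM HEPES/0.2 μM metabisulfite, then immediately given compound plus forskolin (10 μM final) for 30 min at room temperature. Eu-cAMP tracer and ULight-anti-cAMP were added for 2 h in the dark. Values are % of maximal dopamine signal, nonlinear regression of triplicate runs, n = 3–4.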

[3] = target: T1, D(4) dopamine receptor; test: Antagonist activity at human D4 receptor expressed in CHOK1 cells assessed as inhibition of dopamine-induced beta-arrestin recruitment measured after 90 mins by luminescence assay; assay type: cell-based; settings: read-out: IC50
[4] = target: D(1A) dopamine receptor (Homo sapiens) (UniProt P21728); test: Antagonist activity at D1 receptor (unknown origin) stably expressed in CHOK1 cells assessed as inhibition of dopamine-induced beta-arrestin recruitment measured after 90 mins by luminescence assay; assay type: cell-based
D(1A) dopamine receptor (Homo sapiens), sequence (P21728 whole entry): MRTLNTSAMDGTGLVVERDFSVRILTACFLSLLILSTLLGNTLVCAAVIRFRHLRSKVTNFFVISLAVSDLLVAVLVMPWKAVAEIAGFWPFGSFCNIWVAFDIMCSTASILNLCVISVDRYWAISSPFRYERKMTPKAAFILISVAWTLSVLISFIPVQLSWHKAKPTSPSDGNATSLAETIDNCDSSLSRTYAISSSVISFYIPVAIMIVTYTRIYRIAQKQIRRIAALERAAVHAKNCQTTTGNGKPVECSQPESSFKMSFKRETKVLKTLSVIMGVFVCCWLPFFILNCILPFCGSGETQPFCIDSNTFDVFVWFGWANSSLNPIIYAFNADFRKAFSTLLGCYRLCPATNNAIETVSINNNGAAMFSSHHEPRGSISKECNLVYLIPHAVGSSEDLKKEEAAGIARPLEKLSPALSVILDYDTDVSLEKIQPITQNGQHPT

[5] = target: T2, D(2) dopamine receptor; test: Antagonist activity at human D2L receptor expressed in CHOK1 cells assessed as inhibition of dopamine-induced beta-arrestin recruitment measured after 90 mins by luminescence assay relative to control; assay type: cell-based
How it was run: (§3)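 Antagonist-mode PathHunter β-arrestin assay in CHO-K1 cells stably expressing human D2R long isoform or D3R, seeded overnight. Compound dilutions in PBS with 0.2 μM metabisulfite were co-incubated with an EC80 dopamine concentration for 90 min at 37 °C. Detection reagent was added for 45–60 min at room temperature, then luminescence was read. Values are % of dopamine EC80 response, from nonlinear regression of triplicate runs, n = 3–4.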

[6] = target: D(1B) dopamine receptor (Homo sapiens) (UniProt P21918); test: Antagonist activity at D5 receptor (unknown origin) stably expressed in CHOK1 cells assessed as inhibition of dopamine-induced beta-arrestin recruitment measured after 90 mins by luminescence assay; assay type: cell-based
D(1B) dopamine receptor (Homo sapiens), sequence (P21918 whole entry): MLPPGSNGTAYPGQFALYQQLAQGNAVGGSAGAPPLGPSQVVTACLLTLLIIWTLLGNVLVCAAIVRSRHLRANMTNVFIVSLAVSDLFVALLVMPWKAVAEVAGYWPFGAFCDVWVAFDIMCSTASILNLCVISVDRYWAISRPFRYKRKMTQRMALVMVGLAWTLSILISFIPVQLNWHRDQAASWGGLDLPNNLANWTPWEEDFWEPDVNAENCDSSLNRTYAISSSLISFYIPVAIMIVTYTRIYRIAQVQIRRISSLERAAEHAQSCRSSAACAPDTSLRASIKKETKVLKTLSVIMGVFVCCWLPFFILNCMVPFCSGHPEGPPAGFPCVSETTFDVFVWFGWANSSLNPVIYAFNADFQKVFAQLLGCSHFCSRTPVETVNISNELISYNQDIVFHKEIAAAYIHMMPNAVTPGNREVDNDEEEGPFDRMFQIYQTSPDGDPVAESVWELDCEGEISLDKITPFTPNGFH

[7] = target: T1, D(4) dopamine receptor; test: Displacement of [3H]N-methylspiperone from human D4.4 receptor expressed in HEK293 cell membranes measured after 60 mins by scintillation counting method
How it was run: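 Frozen HEK293 membranes stably expressing human D4.4R (30 μg/well) in EBSS-bicarbonate buffer, pH 7.4, were incubated with 0.4 nM [3H]N-methylspiperone and half-log compound dilutions (30% DMSO vehicle) for 60 min at room temperature. Nonspecific binding was defined by 10 μM (+)-butaclamol. Samples were filtered on GF/B filters and counted by scintillation.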

[8] = target: T3, D(4) dopamine receptor (Homo sapiens) (UniProt P21917); test: Agonist activity at human D4 receptor expressed in CHOK1 cells assessed as inhibition of forskolin-induced cAMP accumulation measured after 30 mins by Eu-cAMP tracer based TR-FRET assay relative to dopamine; assay type: functional, cell-based; how it was run: as §2
T3 sequence (whole entry): T1 sequence (P21917 whole entry)

[9] = target: D(1A) dopamine receptor (Homo sapiens) (UniProt P21728); test: Agonist activity at D1 receptor (unknown origin) stably expressed in CHOK1 cells assessed as induction of beta-arrestin recruitment measured after 90 mins by luminescence assay; assay type: cell-based
[10] = target: T3, D(4) dopamine receptor (Homo sapiens); test: Antagonist activity at human D4 receptor expressed in CHOK1 cells assessed as inhibition of dopamine-induced beta-arrestin recruitment measured after 90 mins by luminescence assay relative to control; assay type: cell-based; set-up: concentration or dose not given beside the values
[11] = target: T4, D(3) dopamine receptor (Homo sapiens, UniProt P35462); test: Displacement of [3H]N-methylspiperone from human D3 receptor expressed in HEK293 cell membranes measured after 60 mins by scintillation counting method
T4 sequence (P35462 whole entry): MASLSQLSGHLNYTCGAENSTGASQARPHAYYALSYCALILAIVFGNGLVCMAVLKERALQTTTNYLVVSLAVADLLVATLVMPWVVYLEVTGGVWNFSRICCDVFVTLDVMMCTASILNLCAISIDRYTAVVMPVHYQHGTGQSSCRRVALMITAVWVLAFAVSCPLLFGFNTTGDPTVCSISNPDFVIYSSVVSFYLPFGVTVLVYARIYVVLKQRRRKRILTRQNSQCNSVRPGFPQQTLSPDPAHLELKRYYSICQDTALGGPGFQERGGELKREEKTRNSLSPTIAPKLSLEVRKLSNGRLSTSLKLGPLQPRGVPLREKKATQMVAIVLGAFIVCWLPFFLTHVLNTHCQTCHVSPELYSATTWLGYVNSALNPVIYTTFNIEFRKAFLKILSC
How it was run: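 HEK293 cells stably expressing human D3R; membranes in EBSS buffer pH 7.4, stored at −80 °C. 20 μg protein/well with 0.4 nM [3H]N-methylspiperone (final), half-log dilutions in 30% DMSO, in triplicate. 60 min at room temperature, then GF/B filtration. Nonspecific binding with 10 μM (+)-butaclamol.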

[12] = target: T1, D(4) dopamine receptor; test: Agonist activity at human D4 receptor expressed in CHOK1 cells assessed as inhibition of forskolin-induced cAMP accumulation measured after 30 mins by Eu-cAMP tracer based TR-FRET assay; assay type: functional, cell-based; settings: for pEC50: read-out: EC50; how it was run: as §2
[13] = target: T1, D(4) dopamine receptor; test: Antagonist activity at human D4 receptor expressed in CHOK1 cells assessed as suppression of dopamine-induced inhibition of forskolin-stimulated cAMP accumulation measured after 30 mins by Eu-cAMP tracer based TR-FRET assay; assay type: functional, cell-based
[14] = target: T2, D(2) dopamine receptor; test: Agonist activity at human D2L receptor expressed in CHOK1 cells assessed as induction of beta-arrestin recruitment measured after 90 mins by luminescence assay; assay type: cell-based; how it was run: as §1
[15] = target: D(1B) dopamine receptor (Homo sapiens) (UniProt P21918); test: Agonist activity at D5 receptor (unknown origin) stably expressed in CHOK1 cells assessed as induction of beta-arrestin recruitment measured after 90 mins by luminescence assay; assay type: cell-based
[16] = target: T2, D(2) dopamine receptor; test: Antagonist activity at human D2L receptor expressed in CHOK1 cells assessed as suppression of dopamine-induced inhibition of forskolin-stimulated cAMP accumulation measured after 30 mins by Eu-cAMP tracer based TR-FRET assay relative to dopamine; assay type: cell-based; settings: 0.5 h
[17] = target: T3, D(4) dopamine receptor (Homo sapiens); test: Agonist activity at human D4 receptor expressed in CHOK1 cells assessed as induction of beta-arrestin recruitment measured after 90 mins by luminescence assay relative to control; assay type: cell-based; how it was run: as §1
[18] = target: T4, D(3) dopamine receptor; test: Displacement of [3H](R)-(+)-7-OH-DPAT from human D3 receptor expressed in HEK293 cell membranes measured after 90 mins by scintillation counting method
How it was run: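 Fresh HEK293 hD3R membranes (40 μg/well) in 50 mM Tris, 10 mM MgCl2, 1 mM EDTA, pH 7.4 were incubated with 0.5 nM [3H]-(R)-(+)-7-OH-DPAT and half-log compound dilutions in 30% DMSO for 90 min at room temperature. Nonspecific binding was defined with 10 μM (+)-butaclamol. Samples were filtered on PEI-soaked GF/B filters and counted by scintillation.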

[19] = target: T4, D(3) dopamine receptor; test: Agonist activity at human D3 receptor expressed in CHOK1 cells assessed as induction of beta-arrestin recruitment measured after 90 mins by luminescence assay; assay type: cell-based; how it was run: as §1
[20] = target: T4, D(3) dopamine receptor; test: Antagonist activity at human D3 receptor expressed in CHOK1 cells assessed as inhibition of dopamine-induced beta-arrestin recruitment measured after 90 mins by luminescence assay; assay type: cell-based; settings: for pIC50: read-out: IC50; how it was run: as §3
[21] = target: T3, D(4) dopamine receptor (Homo sapiens); test: Antagonist activity at human D4 receptor expressed in CHOK1 cells assessed as suppression of dopamine-induced inhibition of forskolin-stimulated cAMP accumulation measured after 30 mins by Eu-cAMP tracer based TR-FRET assay relative to dopamine; assay type: functional, cell-based; set-up: concentration or dose not given beside the values
[22] = target: T1, D(4) dopamine receptor; test: Displacement of [3H](R)-(+)-7-OH-DPAT from human D4.4 receptor expressed in HEK293 cell membranes measured after 90 mins by scintillation counting method
How it was run: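 HEK293 cells stably expressing human D4.4R; membranes used fresh in 50 mM Tris, 10 mM MgCl2, 1 mM EDTA, pH 7.4. 60 μg protein/well with 3 nM [3H]-(R)-(+)-7-OH-DPAT (final), half-log dilutions in 30% DMSO, in triplicate. 90 min at room temperature, then GF/B filtration. Nonspecific binding with 10 μM (+)-butaclamol.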

EC50 [1]	Structure (SMILES)	pEC50 [1]	EC50 [2]	pIC50 [3]	inhibition [4]	INH [5] [%]	inhibition [6]	pKi [7]	Emax [8] [%]	Activity [9]	pKi [11]	pEC50 [12]	pIC50 [13]	EC50 [14]	inhibition (INH) [16] [%]	pKi [18]	EC50 [19]	pKi [22]	IC50 [20]	EC50 [12]	other results
	Cc1cccc(NC(=O)CN2CCC(c3ccccc3)CC2)c1	6.62	Not Active	6.87	inactive	99.7	inactive	7.59	32.9	inactive	6.36	7.81	8.70	Not Active	100	6.11	Not Active	8.85			inhibition [10]: 93.3%; Activity [15]: inactive; Emax [17]: 14%; pIC50 [20]: < 4.30; inhibition [21]: 46.7%
	Cc1cccc(NC(=O)CN2CCN(c3cccc4ccccc34)CC2)c1	5.04	Not Active	5.37		100		7.55	27.8		4.94	6.96	5.60	Not Active	100	5.90	Not Active	8.78	Not Active		inhibition [10]: 96.7%; Emax [17]: 16.4%; inhibition [21]: 73.8%
Not Active	Cc1cccc(NC(=O)CN2CCC(c3ccc(Cl)cc3)CC2)c1		Not Active			100					4.58			Not Active	97.5		Not Active		Not Active	Not Active	
Not Active	Cc1ccc(C2CCN(CC(=O)Nc3cccc(C)c3)CC2)cc1		Not Active	5.13		100		6.96			5.43		5.51	Not Active	100		Not Active		Not Active	Not Active	
	Cc1cccc(NC(=O)CN2CCC(c3ccccn3)CC2)c1	6.33	Not Active	6.72	inactive	94.8	inactive	7.27	61.9	inactive	5.77	8.57	7.16	Not Active		6.78		8.40			inhibition [10]: 81.7%; Activity [15]: inactive; Emax [17]: 22.5%; pEC50 ([19]; read-out: EC50): < 4.00; pIC50 [20]: < 4.00; inhibition [21]: 53.8%
Not Active	Cc1cccc(NC(=O)CCN2CCN(c3ncccn3)CC2)c1		Not Active	6.37	inactive	94.6	inactive	6.28		inactive	5.34	6.25	5.67	Not Active		5.03	Not Active	7.48			Activity [15]: inactive; pIC50 [20]: < 4.30
Not Active	CCc1cccc(NC(=O)CN2CCC(c3ccccn3)CC2)c1		Not Active	5.58		100		7.08			6.30	6.27	5.72	Not Active	96.6		Not Active		Not Active		

Structure (SMILES)	EC50 [1]	pEC50 [1]	EC50 [2]	pIC50 [3]	inhibition [4]	INH [5] [%]	inhibition [6]	pKi [7]	Emax [8] [%]	Activity [9]	pKi [11]	pEC50 [12]	pIC50 [13]	EC50 [14]	inhibition (INH) [16] [%]	pKi [18]	EC50 [19]	pKi [22]	IC50 [20]	EC50 [12]	other results
Cc1ccc(C2CCN(CC(=O)Nc3cccc(C)c3)CC2)nc1	Not Active		Not Active	6.40		100		7.38			< 4.30		6.34	Not Active	100	< 5.00	Not Active	8.16	Not Active	Not Active	
CCc1cccc(NC(=O)CN2CCN(c3ccc(Cl)cn3)CC2)c1	Not Active		Not Active	4.98		100		6.76			< 4.30		5.15	Not Active	100		Not Active		Not Active	Not Active	
Cc1cccc(NC(=O)CN2CCN(c3ccc(Cl)cn3)CC2)c1	Not Active		Not Active	5.11		100		7.02			< 4.30		5.33	Not Active	98.3	< 5.00	Not Active	7.90	Not Active	Not Active	

Source: ChEMBL document CHEMBL4390675, “Dopamine D4 Receptor-Selective Compounds Reveal Structure-Activity Relationships that Engender Agonist Efficacy” (J Med Chem, 2019)
